Consider 29 molecules from ChEMBL document CHEMBL2346541, “Synthesis and evaluation of quinazoline derivatives as phosphodiesterase 7 inhibitors” (Bioorg Med Chem, 2013).

This experiment addresses Phosphodiesterase 7 (Homo sapiens, UniProt Q13946+Q9NP56). In words: Inhibition of PDE7 catalytic domain (unknown origin) using [3H]-cAMP as substrate after 1 hr by scintillation proximity assay. In kind it is protein assay. In a few lines: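 Test compounds were dissolved in DMSO (10 mM stock) and run as a dilution series. It was stirred 1 h at room temperature, stopped with PDE SPA beads, settled 20 min and counted. Assays were run in triplicate, and IC50 was calculated.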
On the technique in general: SPA uses beads or plates that emit light when radiolabelled molecules are held near them.

Usually IC50 stands for the midpoint of a concentration-inhibition curve. Read a low IC50 as greater potency. In turn, `Cc1nc(SCc2ccc(-c3ccccc3-c3nn[nH]n3)cc2)c2ccccc2n1` yielded an IC50 of 11 µM.

`CC(C)c1nc(SCc2ccc(-c3ccccc3C(=O)O)cc2)c2ccccc2n1` displayed an IC50 of 44 µM.

Regarding `CC(C)c1nc(SCc2ccc(-c3cccc(C(=O)O)c3)cc2)c2ccccc2n1`, the IC50 was 0.85 µM.

On to `CC(C)c1nc(SCc2ccc(-c3ccc(C(=O)O)cc3)cc2)c2ccccc2n1`, for which the IC50 worked out at 0.93 µM. The IC50 values of the last two molecules are within 1.5-fold of each other.

As to `Clc1ccc(-c2nc(SCc3ccc(-c4ccccc4-c4nnn[nH]4)cc3)c3ccccc3n2)cc1`, the IC50 stood at 12 µM.

`Brc1cc(Br)c2c(SCc3ccc(-c4cccc(-c5nnn[nH]5)c4)cc3)nc(CCc3ccccc3)nc2c1` came in with an IC50 greater than 100 µM.

Turning to `COc1cc2c(SCc3ccc(-c4ccccc4-c4nnn[nH]4)cc3)nc(CCc3ccccc3)nc2c(OC)c1OC`, the IC50 turned out to be 3.6 µM. This lies in the single-digit micromolar range.

For the molecule `N#Cc1ccccc1-c1ccc(CSc2ncnc3ccccc23)cc1`, the IC50 is greater than 100 µM.

Molecule `Cc1nc(SCc2ccc(-c3ccccc3C#N)cc2)c2ccccc2n1` displayed an IC50 greater than 100 µM.

With `N#Cc1ccccc1-c1ccc(CSc2nc(C(Cl)(Cl)Cl)nc3ccccc23)cc1`, the IC50 is greater than 100 µM.

As for `CC(C)c1nc(SCc2ccc(-c3ccccc3C#N)cc2)c2ccccc2n1`, the IC50 was greater than 100 µM.

Consider `N#Cc1ccccc1-c1ccc(CSc2nc(SCc3ccccc3)nc3ccccc23)cc1`, for which the IC50 result is listed as “ND(Insoluble)”.

In the case of `N#Cc1ccccc1-c1ccc(CSc2nc(SCc3ccc(F)cc3)nc3ccccc23)cc1`, the IC50 was greater than 100 µM.

Consider `N#Cc1ccccc1-c1ccc(CSc2nc(SCc3ccc([N+](=O)[O-])cc3)nc3ccccc23)cc1`, for which the IC50 was greater than 100 µM.

`COC(=O)c1ccccc1-c1ccc(CSc2nc(C(C)C)nc3ccccc23)cc1` came in with an IC50 greater than 100 µM.

The molecule `COC(=O)c1cccc(-c2ccc(CSc3nc(C(C)C)nc4ccccc34)cc2)c1` gave an IC50 greater than 100 µM.

`COC(=O)c1ccc(-c2ccc(CSc3nc(C(C)C)nc4ccccc34)cc2)cc1` displayed an IC50 of 33 µM.

Molecule `c1ccc(CSc2nc(SCc3ccc(-c4ccccc4-c4nnn[nH]4)cc3)c3ccccc3n2)cc1` returned an IC50 of 7.1 µM. Compared with the last molecule, the IC50 is about 4.6-fold lower.

The molecule `Fc1ccc(CSc2nc(SCc3ccc(-c4ccccc4-c4nnn[nH]4)cc3)c3ccccc3n2)cc1` had an IC50 of 6.8 µM.

`O=[N+]([O-])c1ccc(CSc2nc(SCc3ccc(-c4ccccc4-c4nnn[nH]4)cc3)c3ccccc3n2)cc1` gave an IC50 of 4.9 µM.

The molecule `COc1cccc(CSc2nc(SCc3ccc(-c4ccccc4-c4nnn[nH]4)cc3)c3ccccc3n2)c1` showed an IC50 of 3.3 µM.

Consider `c1ccc(-c2nnn[nH]2)c(-c2ccc(CSc3nc(SCc4ccc(-c5ccccc5-c5nnn[nH]5)cc4)c4ccccc4n3)cc2)c1`, for which the IC50 result is reported as “ND(Insoluble)”.

Regarding `c1cc(-c2ccc(CSc3ncnc4ccccc34)cc2)cc(-c2nnn[nH]2)c1`, the IC50 was determined as 8.2 µM.

Molecule `c1ccc2c(SCc3ccc(-c4ccc(-c5nnn[nH]5)cc4)cc3)ncnc2c1` returned an IC50 of 7.2 µM.

The molecule `Cc1nc(SCc2ccc(-c3cccc(-c4nnn[nH]4)c3)cc2)c2ccccc2n1` gave an IC50 of 2.5 µM.

The molecule `Cc1nc(SCc2ccc(-c3ccc(-c4nnn[nH]4)cc3)cc2)c2ccccc2n1` registered an IC50 of 8 µM.

The molecule `ClC(Cl)(Cl)c1nc(SCc2ccc(-c3ccccc3-c3nnn[nH]3)cc2)c2ccccc2n1` came in with an IC50 of 2.6 µM.

As for `CC(C)c1nc(SCc2ccc(-c3cccc(-c4nnn[nH]4)c3)cc2)c2ccccc2n1`, the IC50 is 0.89 µM.

In the case of `CC(C)c1nc(SCc2ccc(-c3ccccc3-c3nn[nH]n3)cc2)c2ccccc2n1`, the IC50 was 0.77 µM.
